Measurements gathered from unrelated publications.
In brackets after ≈: the same amount, converted by molar mass.
Organism: Salmonella enterica

| Compound | test | system | conditions | quantity | value |
| --- | --- | --- | --- | --- | --- |
| CO[C@H]1O[C@H](COC(c2ccccc2)(c2ccccc2)c2ccccc2)[C@@H](OC(=O)c2ccc(C(C)(C)C)cc2)[C@H](OC(=O)c2ccc(C(C)(C)C)cc2)[C@H]1OC(=O)c1ccc(C(C)(C)C)cc1 | microbial killing, broth dilution | TYPHI | – | MBC | 16 µg/mL (≈ 17.4 µM) |
| CCCCCCCCCCCC(=O)OC[C@H]1O[C@@H](n2cc(C)c(=O)[nH]c2=O)C[C@@H]1O | microbial killing, broth dilution | TYPHI | – | MBC | 8 µg/mL (≈ 18.8 µM) |
| [H]/N=C(/N)N[C@H]1[C@H](O)[C@@H](O)[C@H](O[C@@H]2O[C@@H](C)[C@](O)(C=O)[C@H]2O[C@@H]2O[C@@H](CO)[C@H](O)[C@@H](O)[C@@H]2NC)[C@@H](N/C(N)=N\[H])[C@@H]1O | microbial growth | TYPHI | – | IC50 | 8.1 µM |
| CCn1cc(C(=O)O)c(=O)c2ccc(C)nc21 | microbial growth | CHOLERAESUIS | 20 h, pH 7.2 | MIC | 4 µg/mL |
| CC1=NN(CNc2ccccc2)C(=O)C1=NNn1c(-c2ccccc2)nc2ccccc2c1=O | microbial growth, broth dilution | PARATYPHI | 24 h | MIC | 221 µM |
| COc1cc(Cc2cnc(N)nc2N)cc(OC)c1OC | microbial growth | CHOLERAESUIS | 20 h, pH 5.5 | MIC | 0.5 µg/mL |
| CCCCCCCCCCCC(=O)OC[C@H]1O[C@@H](n2cc(C)c(=O)[nH]c2=O)C[C@@H]1OC(=O)c1ccc(C(C)(C)C)cc1 | microbial killing, broth dilution | TYPHI | – | MBC | 16 µg/mL (≈ 27.4 µM) |
| O=C1NN=C(N=Cc2ccccc2O)C1=NNn1c(-c2ccccc2)nc2ccccc2c1=O | microbial growth, broth dilution | PARATYPHI | 24 h | MIC | 55.4 µM |
| CO[C@H]1/C=C/O[C@@]2(C)Oc3c(C)c(O)c4c(O)c(c(/C=N/N5CCN(C)CC5)c(O)c4c3C2=O)NC(=O)/C(C)=C\C=C\[C@H](C)[C@H](O)[C@@H](C)[C@@H](O)[C@@H](C)[C@H](OC(C)=O)[C@@H]1C | microbial growth | TYPHI | – | IC50 | 0.12 µM |
| CC1=NN(CNc2c(O)c(S(=O)(=O)O)cc3ccccc23)C(=O)C1=NNn1c(-c2ccccc2)nc2ccccc2c1=O | microbial growth, broth dilution | PARATYPHI | 24 h | MIC | 83.7 µM |
| CO/N=C(\C(=O)N[C@@H]1C(=O)N2C(C(=O)O)=C(CSC(=O)c3ccco3)CS[C@H]12)c1csc(N)n1 | microbial growth | CHOLERAESUIS | 20 h, pH 7 | MIC | 1 µg/mL |
